Experimental data: ChEMBL document CHEMBL3526002, “Tissue distribution and identification of radioactivity components at elimination phase after oral administration of [¹⁴C]CS-1036, an α-amylase inhibitor, to rats” (Drug Metab Dispos, 2013)

Columns and labels:
[1] = Drug uptake in albino F344/DuCrlCrlj rat testis at 5 mg/kg, po after 4 hrs by liquid scintillation counting; assay type: ADME, organism-based; design: dose 5 mg/kg, dosed compound name [14C]CS-1036, route oral; details: in vivo
[2] = Drug uptake in albino F344/DuCrlCrlj rat testis at 5 mg/kg, po after 72 hrs by liquid scintillation counting; assay type: ADME, organism-based; design: dose 5 mg/kg, dosed compound name [14C]CS-1036, route oral; details: in vivo
Plasma [3] = assay: Drug metabolism in albino F344/DuCrlCrlj rat plasma protein assessed as unbound parent compound and metabolite M1 level at 10 mg/kg, po administered for 5 days by liquid scintillation counting; assay type: ADME, organism-based; design: dose 10 mg/kg, dosed compound name [14C]CS-1036, route oral; details: in vivo, 120 h
How it was run: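 Male F344/DuCrlCrlj rats (n = 3) received oral [14C]CS-1036 at 10 mg/kg/day for 5 days at 24-h intervals, with food freely available. Plasma was taken from the abdominal aorta 24 h after the fifth dose and pooled. It was precipitated with acetonitrile, and the pellets were washed with 0.4 M TCA, 80% methanol and 30% ether/ethanol until washes were below twice background. Pellets were HCl-hydrolysed, and recovered radioactivity was counted by LSC.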

Pancreas = assay: Drug uptake in albino F344/DuCrlCrlj rat pancreas at 5 mg/kg, po after 8 hrs by liquid scintillation counting; assay type: ADME, organism-based; design: dose 5 mg/kg, dosed compound name [14C]CS-1036, route oral; details: in vivo
Harderian gland [4] = assay: Drug uptake in albino F344/DuCrlCrlj rat harderian gland assessed as ng equivalent of CS-1036 at 5 mg/kg, po after 24 hrs by liquid scintillation counting; assay type: ADME, organism-based; design: dose 5 mg/kg, dosed compound name [14C]CS-1036, route oral; details: in vivo
[5] = Drug uptake in albino F344/DuCrlCrlj rat brown fat at 5 mg/kg, po after 336 hrs by liquid scintillation counting; assay type: ADME, organism-based, Brown adipose tissue; design: dose 5 mg/kg, dosed compound name [14C]CS-1036, route oral; details: in vivo
Stomach [6] = assay: Drug uptake in albino F344/DuCrlCrlj rat stomach assessed as ng equivalent of CS-1036 at 5 mg/kg, po after 336 hrs by liquid scintillation counting; assay type: ADME, organism-based; design: dose 5 mg/kg, dosed compound name [14C]CS-1036, route oral; details: in vivo
[7] = Drug uptake in albino F344/DuCrlCrlj rat mandibular gland assessed as ng equivalent of CS-1036 at 5 mg/kg, po after 168 hrs by liquid scintillation counting; assay type: ADME, organism-based; design: dose 5 mg/kg, dosed compound name [14C]CS-1036, route oral; details: in vivo
Thymus = assay: Drug uptake in albino F344/DuCrlCrlj rat thymus assessed as ng equivalent of CS-1036 at 5 mg/kg, po after 72 hrs by liquid scintillation counting; assay type: ADME, organism-based; design: dose 5 mg/kg, dosed compound name [14C]CS-1036, route oral; details: in vivo
Large intestine = assay: Drug uptake in albino F344/DuCrlCrlj rat large intestine assessed as ng equivalent of CS-1036 at 5 mg/kg, po after 4 hrs by liquid scintillation counting; assay type: ADME, organism-based; design: dose 5 mg/kg, dosed compound name [14C]CS-1036, route oral; details: in vivo
Heart = assay: Drug uptake in albino F344/DuCrlCrlj rat heart assessed as ng equivalent of CS-1036 at 5 mg/kg, po after 1 hr by liquid scintillation counting; assay type: ADME, organism-based; design: dose 5 mg/kg, dosed compound name [14C]CS-1036, route oral; details: in vivo
Adrenal gland [8] = assay: Drug uptake in albino F344/DuCrlCrlj rat adrenal gland assessed as ng equivalent of CS-1036 at 5 mg/kg, po after 1 hr by liquid scintillation counting; assay type: ADME, organism-based; design: dose 5 mg/kg, dosed compound name [14C]CS-1036, route oral; details: in vivo
Harderian gland [9] = assay: Drug uptake in albino F344/DuCrlCrlj rat harderian gland assessed as ng equivalent of CS-1036 at 5 mg/kg, po after 168 hrs by liquid scintillation counting; assay type: ADME, organism-based; design: dose 5 mg/kg, dosed compound name [14C]CS-1036, route oral; details: in vivo
Cerebellum = assay: Drug uptake in albino F344/DuCrlCrlj rat cerebellum at 5 mg/kg, po after 1 hr by liquid scintillation counting; assay type: ADME, organism-based; design: dose 5 mg/kg, dosed compound name [14C]CS-1036, route oral; details: in vivo
Plasma [10] = assay: Drug metabolism in albino F344/DuCrlCrlj rat plasma assessed as (2R,3R,4R)-2-(hydroxymethyl)pyrrolidine-3,4-diol formation at 10 mg/kg, po after 8 to 72 hrs by liquid scintillation counting; assay type: ADME, organism-based; design: dose 10 mg/kg, dosed compound name [14C]CS-1036, route oral; details: in vivo
Spleen [11] = assay: Drug uptake in albino F344/DuCrlCrlj rat spleen at 5 mg/kg, po after 336 hrs by liquid scintillation counting; assay type: ADME, organism-based; design: dose 5 mg/kg, dosed compound name [14C]CS-1036, route oral; details: in vivo
Stomach [12] = assay: Drug uptake in albino F344/DuCrlCrlj rat stomach assessed as ng equivalent of CS-1036 at 5 mg/kg, po after 24 hrs by liquid scintillation counting; assay type: ADME, organism-based; design: dose 5 mg/kg, dosed compound name [14C]CS-1036, route oral; details: in vivo
Aorta [13] = assay: Drug uptake in albino F344/DuCrlCrlj rat aorta assessed as ng equivalent of CS-1036 at 5 mg/kg, po after 24 hrs by liquid scintillation counting; assay type: ADME, organism-based; design: dose 5 mg/kg, dosed compound name [14C]CS-1036, route oral; details: in vivo
Lung [14] = assay: Drug uptake in albino F344/DuCrlCrlj rat lung at 5 mg/kg, po after 1 hr by liquid scintillation counting; assay type: ADME, organism-based; design: dose 5 mg/kg, dosed compound name [14C]CS-1036, route oral; details: in vivo
Liver = assay: Drug uptake in albino F344/DuCrlCrlj rat liver assessed as ng equivalent of CS-1036 at 5 mg/kg, po after 336 hrs by liquid scintillation counting; assay type: ADME, organism-based; design: dose 5 mg/kg, dosed compound name [14C]CS-1036, route oral; details: in vivo
Adrenal gland [15] = assay: Drug uptake in albino F344/DuCrlCrlj rat adrenal gland assessed as ng equivalent of CS-1036 at 5 mg/kg, po after 168 hrs by liquid scintillation counting; assay type: ADME, organism-based; design: dose 5 mg/kg, dosed compound name [14C]CS-1036, route oral; details: in vivo
[16] = Drug uptake in albino F344/DuCrlCrlj rat mandibular gland assessed as ng equivalent of CS-1036 at 5 mg/kg, po after 72 hrs by liquid scintillation counting; assay type: ADME, organism-based; design: dose 5 mg/kg, dosed compound name [14C]CS-1036, route oral; details: in vivo
Spleen [17] = assay: Drug uptake in albino F344/DuCrlCrlj rat spleen at 5 mg/kg, po after 72 hrs by liquid scintillation counting; assay type: ADME, organism-based; design: dose 5 mg/kg, dosed compound name [14C]CS-1036, route oral; details: in vivo
Aorta [18] = assay: Drug uptake in albino F344/DuCrlCrlj rat aorta assessed as ng equivalent of CS-1036 at 5 mg/kg, po after 1 hr by liquid scintillation counting; assay type: ADME, organism-based; design: dose 5 mg/kg, dosed compound name [14C]CS-1036, route oral; details: in vivo
Plasma [19] = assay: Drug uptake in albino F344/DuCrlCrlj rat plasma assessed as ng equivalent of CS-1036 at 5 mg/kg, po after 4 hrs by liquid scintillation counting; assay type: ADME, organism-based; design: dose 5 mg/kg, dosed compound name [14C]CS-1036, route oral; details: in vivo
[20] = Drug uptake in albino F344/DuCrlCrlj rat thyroid gland assessed as ng equivalent of CS-1036 at 5 mg/kg, po after 168 hrs by liquid scintillation counting; assay type: ADME, organism-based; design: dose 5 mg/kg, dosed compound name [14C]CS-1036, route oral; details: in vivo
[21] = Drug uptake in albino F344/DuCrlCrlj rat mandibular gland at 5 mg/kg, po after 336 hrs by liquid scintillation counting; assay type: ADME, organism-based; design: dose 5 mg/kg, dosed compound name [14C]CS-1036, route oral; details: in vivo
Small intestine = assay: Drug uptake in albino F344/DuCrlCrlj rat small intestine at 5 mg/kg, po after 8 hrs by liquid scintillation counting; assay type: ADME, organism-based; design: dose 5 mg/kg, dosed compound name [14C]CS-1036, route oral; details: in vivo
Zone of skin = assay: Drug uptake in albino F344/DuCrlCrlj rat skin assessed as ng equivalent of CS-1036 at 5 mg/kg, po after 168 hrs by liquid scintillation counting; assay type: ADME, organism-based; design: dose 5 mg/kg, dosed compound name [14C]CS-1036, route oral; details: in vivo
Lung [22] = assay: Drug uptake in albino F344/DuCrlCrlj rat lung assessed as ng equivalent of CS-1036 at 5 mg/kg, po after 24 hrs by liquid scintillation counting; assay type: ADME, organism-based; design: dose 5 mg/kg, dosed compound name [14C]CS-1036, route oral; details: in vivo
[23] = Drug uptake in albino F344/DuCrlCrlj rat thyroid gland assessed as ng equivalent of CS-1036 at 5 mg/kg, po after 72 hrs by liquid scintillation counting; assay type: ADME, organism-based; design: dose 5 mg/kg, dosed compound name [14C]CS-1036, route oral; details: in vivo
[24] = Drug uptake in albino F344/DuCrlCrlj rat epididymis assessed as ng equivalent of CS-1036 at 5 mg/kg, po after 336 hrs by liquid scintillation counting; assay type: ADME, organism-based; design: dose 5 mg/kg, dosed compound name [14C]CS-1036, route oral; details: in vivo
[25] = Drug uptake in albino F344/DuCrlCrlj rat bone marrow at 5 mg/kg, po after 336 hrs by liquid scintillation counting; assay type: ADME, organism-based; design: dose 5 mg/kg, dosed compound name [14C]CS-1036, route oral; details: in vivo
Harderian gland [26] = assay: Drug uptake in albino F344/DuCrlCrlj rat harderian gland assessed as ng equivalent of CS-1036 at 5 mg/kg, po after 8 hrs by liquid scintillation counting; assay type: ADME, organism-based; design: dose 5 mg/kg, dosed compound name [14C]CS-1036, route oral; details: in vivo
Aorta [27] = assay: Drug uptake in albino F344/DuCrlCrlj rat aorta assessed as ng equivalent of CS-1036 at 5 mg/kg, po after 4 hrs by liquid scintillation counting; assay type: ADME, organism-based; design: dose 5 mg/kg, dosed compound name [14C]CS-1036, route oral; details: in vivo

Radiolabel recovery [1]: 22.3 ngequiv/g | Radiolabel recovery [2]: 24.9 ngequiv/g | Radiolabel recovery (Plasma [3]): 11.3% | Radiolabel recovery (Pancreas): 325 ngequiv/g | Radiolabel recovery (Harderian gland [4]): 88 ngequiv/g | Radiolabel recovery [5]: 54.3 ngequiv/g | Radiolabel recovery (Stomach [6]): 5.1 ngequiv/g | Radiolabel recovery [7]: 7 ngequiv/g | Radiolabel recovery (Thymus): 6.6 ngequiv/g | Radiolabel recovery (Large intestine): 6620 ngequiv/g | Radiolabel recovery (Heart): 1.1 ngequiv/g | Radiolabel recovery (Adrenal gland [8]): 3.3 ngequiv/g | Radiolabel recovery (Harderian gland [9]): 9 ngequiv/g | Radiolabel recovery (Cerebellum): 9.35 ngequiv/g | Drug metabolism (Plasma [10]): metabolite_detected | Radiolabel recovery (Spleen [11]): 7.81 ngequiv/g | Radiolabel recovery (Stomach [12]): 16 ngequiv/g | Radiolabel recovery (Aorta [13]): 8.4 ngequiv/g | Radiolabel recovery (Lung [14]): 47.1 ngequiv/g | Radiolabel recovery (Liver): 2.66 ngequiv/g | Radiolabel recovery (Adrenal gland [15]): 93 ngequiv/g | Radiolabel recovery [16]: 9.5 ngequiv/g | Radiolabel recovery (Spleen [17]): 70.6 ngequiv/g | Radiolabel recovery (Aorta [18]): 15.9 ngequiv/g | Radiolabel recovery (Plasma [19]): 26.7 ngequiv/ml | Radiolabel recovery [20]: 29.9 ngequiv/g | Radiolabel recovery [21]: 8.58 ngequiv/g | Radiolabel recovery (Small intestine): 121 ngequiv/g | Radiolabel recovery (Zone of skin): 23.9 ngequiv/g | Radiolabel recovery (Lung [22]): 12.8 ngequiv/g | Radiolabel recovery [23]: 42.7 ngequiv/g | Radiolabel recovery [24]: 3.3 ngequiv/g | Radiolabel recovery [25]: 26.2 ngequiv/g | Radiolabel recovery (Harderian gland [26]): 24.5 ngequiv/g | Radiolabel recovery (Aorta [27]): 13.3 ngequiv/g
SMILES: C[C@H]1O[C@@H](O[C@H]2[C@H](O)[C@@H](O)[C@@H](O[14C@H]3[14C@H](O)[14CH2]N[14C@@H]3[14CH2]O)O[C@@H]2CO)[C@H](O)[C@@H](O)[C@@H]1O
